Results published in ChEMBL document CHEMBL2176903, “P2-substituted N-acylprolylpyrrolidine inhibitors of prolyl oligopeptidase: biochemical evaluation, binding mode determination, and assessment in a cellular model of synucleinopathy” (J Med Chem, 2012).
Active and inactive are the calls of the source. The calls are words filed in the database; no cut-off is given here.

Target: Dipeptidyl peptidase 2 (Homo sapiens, UniProt Q9UHL4)
Test: Inhibition of human seminal plasma DPP2 assessed as pNA release from Lys-Ala-p-nitroanilide substrate pre-incubated with enzyme for 15 min prior to substrate addition by […]

| Compound | IC50 [µM] |
| --- | --- |
| CC(C)(C)OC(=O)NCc1cn([C@H]2C[C@@H](C(=O)N3CCCC3)N(C(=O)OCc3ccccc3)C2)nn1 | > 100 |
| O=C([C@@H]1C[C@H](n2cc(-c3ccc(F)c(F)c3)nn2)CN1C(=O)CCCc1ccccc1)N1CCCC1 | > 10 |
| O=C([C@@H]1C[C@H](n2cc(CN3CCNCC3)nn2)CN1C(=O)CCCc1ccccc1)N1CCCC1 | > 100 |
| N#C[C@@H]1CCCN1C(=O)[C@@H]1CCCN1C(=O)CCCc1ccccc1 | > 100 |
| N#C[C@@H]1CCCN1C(=O)[C@@H]1C[C@H](N=[N+]=[N-])CN1C(=O)CCCc1ccccc1 | > 100 |

Now from value to compound:

| IC50 [µM] | Compound |
| --- | --- |
| > 100 | O=C([C@@H]1C[C@H](n2cc(-c3ccccn3)nn2)CN1C(=O)CCCc1ccccc1)N1CCCC1 |
| > 100 | O=C([C@@H]1C[C@H](n2cc(-c3ccccc3)nn2)CN1C(=O)OCc1ccccc1)N1CCCC1 |
| > 100 | O=C([C@@H]1C[C@H](n2cc(-c3ccccc3)nn2)CN1C(=O)CCCc1ccccc1)N1CCCC1 |

Target: Prolyl endopeptidase (Sus scrofa, UniProt P23687)
Sequence (P23687 whole entry): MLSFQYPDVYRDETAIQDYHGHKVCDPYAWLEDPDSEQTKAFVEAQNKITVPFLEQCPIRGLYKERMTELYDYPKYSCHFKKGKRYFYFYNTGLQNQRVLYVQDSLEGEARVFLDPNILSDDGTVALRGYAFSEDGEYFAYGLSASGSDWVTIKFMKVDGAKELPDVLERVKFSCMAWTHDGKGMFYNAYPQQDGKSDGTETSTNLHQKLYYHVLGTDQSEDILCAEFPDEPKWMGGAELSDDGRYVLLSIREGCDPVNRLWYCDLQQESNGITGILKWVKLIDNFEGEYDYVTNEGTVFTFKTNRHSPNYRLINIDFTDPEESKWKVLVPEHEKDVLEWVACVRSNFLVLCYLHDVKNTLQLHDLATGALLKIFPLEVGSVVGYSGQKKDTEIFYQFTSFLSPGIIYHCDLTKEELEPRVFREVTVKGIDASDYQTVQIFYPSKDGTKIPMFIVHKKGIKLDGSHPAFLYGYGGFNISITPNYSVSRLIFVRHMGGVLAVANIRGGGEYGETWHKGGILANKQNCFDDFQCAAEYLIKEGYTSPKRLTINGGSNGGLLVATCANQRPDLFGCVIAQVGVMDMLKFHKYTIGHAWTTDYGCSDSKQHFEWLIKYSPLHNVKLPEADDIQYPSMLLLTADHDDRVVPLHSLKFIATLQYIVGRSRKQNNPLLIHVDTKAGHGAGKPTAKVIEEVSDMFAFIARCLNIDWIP
Test: Inhibition of pig PREP expressed in Escherichia coli using Z-Gly-Pro-p-nitroanilide substrate

| Compound | IC50 [µM] |
| --- | --- |
| CC(C)(C)OC(=O)NCc1cn([C@H]2C[C@@H](C(=O)N3CCCC3)N(C(=O)OCc3ccccc3)C2)nn1 | 0.141 |
| O=C([C@@H]1C[C@H](n2cc(-c3ccc(F)c(F)c3)nn2)CN1C(=O)CCCc1ccccc1)N1CCCC1 | 0.0172 |
| O=C([C@@H]1C[C@H](n2cc(CN3CCNCC3)nn2)CN1C(=O)CCCc1ccccc1)N1CCCC1 | 0.1 |
| N#C[C@@H]1CCCN1C(=O)[C@@H]1C[C@H](N=[N+]=[N-])CN1C(=O)CCCc1ccccc1 | 0.003 |

Continued, values first:

| IC50 [µM] | Compound |
| --- | --- |
| 0.069 | O=C([C@@H]1C[C@H](n2cc(-c3ccccn3)nn2)CN1C(=O)CCCc1ccccc1)N1CCCC1 |
| 0.478 | O=C([C@@H]1C[C@H](n2cc(-c3ccccc3)nn2)CN1C(=O)OCc1ccccc1)N1CCCC1 |
| 0.17 | O=C([C@@H]1C[C@H](n2cc(-c3ccccc3)nn2)CN1C(=O)CCCc1ccccc1)N1CCCC1 |

Target: not listed separately
Test: Inhibition of bovine testes DPP9 assessed as pNA release from Ala-Pro- p-nitroanilide substrate pre-incubated with enzyme for 15 min prior to substrate addition by […]
Design: species or system Bos taurus

| Compound | IC50 [µM] |
| --- | --- |
| CC(C)(C)OC(=O)NCc1cn([C@H]2C[C@@H](C(=O)N3CCCC3)N(C(=O)OCc3ccccc3)C2)nn1 | > 10 |
| O=C([C@@H]1C[C@H](n2cc(-c3ccc(F)c(F)c3)nn2)CN1C(=O)CCCc1ccccc1)N1CCCC1 | < 100 |
| O=C([C@@H]1C[C@H](n2cc(CN3CCNCC3)nn2)CN1C(=O)CCCc1ccccc1)N1CCCC1 | 1.3 |
| N#C[C@@H]1CCCN1C(=O)[C@@H]1CCCN1C(=O)CCCc1ccccc1 | > 100 |
| N#C[C@@H]1CCCN1C(=O)[C@@H]1C[C@H](N=[N+]=[N-])CN1C(=O)CCCc1ccccc1 | > 100 |

Results, then the compound that gave them:

| IC50 [µM] | Compound |
| --- | --- |
| > 100 | O=C([C@@H]1C[C@H](n2cc(-c3ccccn3)nn2)CN1C(=O)CCCc1ccccc1)N1CCCC1 |
| > 100 | O=C([C@@H]1C[C@H](n2cc(-c3ccccc3)nn2)CN1C(=O)OCc1ccccc1)N1CCCC1 |
| > 100 | O=C([C@@H]1C[C@H](n2cc(-c3ccccc3)nn2)CN1C(=O)CCCc1ccccc1)N1CCCC1 |

Target: T1, Prolyl endopeptidase (Homo sapiens) (UniProt P48147)
T1 sequence (whole entry): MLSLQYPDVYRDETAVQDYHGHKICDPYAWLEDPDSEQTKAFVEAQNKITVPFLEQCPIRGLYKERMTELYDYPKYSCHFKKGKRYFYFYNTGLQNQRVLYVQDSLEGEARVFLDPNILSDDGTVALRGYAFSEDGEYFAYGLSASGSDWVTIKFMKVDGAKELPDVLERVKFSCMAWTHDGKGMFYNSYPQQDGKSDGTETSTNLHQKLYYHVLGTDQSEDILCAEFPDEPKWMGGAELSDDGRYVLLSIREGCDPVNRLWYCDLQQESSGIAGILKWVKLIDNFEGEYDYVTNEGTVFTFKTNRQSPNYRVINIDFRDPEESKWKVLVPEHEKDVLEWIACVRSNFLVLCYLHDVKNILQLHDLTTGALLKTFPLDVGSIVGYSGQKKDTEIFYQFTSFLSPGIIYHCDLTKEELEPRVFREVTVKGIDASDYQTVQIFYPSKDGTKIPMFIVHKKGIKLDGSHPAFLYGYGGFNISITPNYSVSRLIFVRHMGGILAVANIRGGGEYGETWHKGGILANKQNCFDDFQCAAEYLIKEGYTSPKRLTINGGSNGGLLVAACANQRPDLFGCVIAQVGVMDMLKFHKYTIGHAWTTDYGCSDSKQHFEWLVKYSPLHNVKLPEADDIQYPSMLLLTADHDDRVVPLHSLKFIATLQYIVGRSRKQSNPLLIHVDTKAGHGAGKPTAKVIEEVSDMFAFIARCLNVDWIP
Test: Inhibition of PREP in human SH-SY5Y cellular model of synucleinopathy over-expressing alpha-synuclein assessed as reduction in late apoptotic level 0.1 to 9 uM incubated for 3 days under oxidative stress condition by high content multiparametric method
Procedure, shortened: (§1)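 SH-SY5Y neuroblastoma cells overexpressing α-SYN were incubated with inhibitor for 3 days under oxidative stress from H₂O₂ plus FeCl₂. Aggregates were detected by thioflavin S staining. Late apoptosis was scored as nuclear condensation and fragmentation. Quantification used automated high-content imaging. Values are % of cells relative to the 1% DMSO control. Significance was tested by ANOVA with Dunnett's post-test (5% level).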

| Compound | inhibition |
| --- | --- |
| N#C[C@@H]1CCCN1C(=O)[C@@H]1C[C@H](N=[N+]=[N-])CN1C(=O)CCCc1ccccc1 | Active |

Target: T2, Prolyl endopeptidase FAP (Mus musculus, UniProt P97321)
T2 sequence (P97321 whole entry): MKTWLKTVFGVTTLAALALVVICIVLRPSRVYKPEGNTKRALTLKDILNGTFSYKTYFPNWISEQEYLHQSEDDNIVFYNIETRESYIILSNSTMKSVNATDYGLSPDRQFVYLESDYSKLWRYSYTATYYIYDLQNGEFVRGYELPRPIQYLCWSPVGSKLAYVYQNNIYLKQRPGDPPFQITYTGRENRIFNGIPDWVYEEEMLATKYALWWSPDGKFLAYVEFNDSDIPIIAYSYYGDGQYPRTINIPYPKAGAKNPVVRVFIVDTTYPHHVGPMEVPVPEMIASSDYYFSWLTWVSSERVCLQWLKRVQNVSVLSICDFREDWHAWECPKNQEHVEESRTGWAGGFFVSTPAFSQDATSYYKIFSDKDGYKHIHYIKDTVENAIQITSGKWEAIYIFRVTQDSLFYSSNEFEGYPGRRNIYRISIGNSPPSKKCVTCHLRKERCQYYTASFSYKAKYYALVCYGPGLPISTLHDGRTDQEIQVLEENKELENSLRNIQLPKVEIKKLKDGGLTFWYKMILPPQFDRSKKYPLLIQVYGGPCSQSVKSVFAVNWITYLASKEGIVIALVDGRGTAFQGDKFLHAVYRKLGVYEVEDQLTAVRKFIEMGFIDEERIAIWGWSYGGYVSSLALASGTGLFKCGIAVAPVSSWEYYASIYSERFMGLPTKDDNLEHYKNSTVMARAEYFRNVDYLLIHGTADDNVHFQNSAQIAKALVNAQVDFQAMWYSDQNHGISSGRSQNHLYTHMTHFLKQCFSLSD
Test: Inhibition of mouse recombinant FAP expressed in HEK293 cells assessed as pNA release from Ala-Pro-p-nitroanilide pre-incubated with enzyme for 15 mins prior to substrate addition by […]
Assay type: cell-based

| Compound | IC50 [µM] |
| --- | --- |
| O=C([C@@H]1C[C@H](n2cc(-c3ccccn3)nn2)CN1C(=O)CCCc1ccccc1)N1CCCC1 | > 100 |
| CC(C)(C)OC(=O)NCc1cn([C@H]2C[C@@H](C(=O)N3CCCC3)N(C(=O)OCc3ccccc3)C2)nn1 | > 100 |
| O=C([C@@H]1C[C@H](n2cc(-c3ccc(F)c(F)c3)nn2)CN1C(=O)CCCc1ccccc1)N1CCCC1 | > 5 |
| O=C([C@@H]1C[C@H](n2cc(CN3CCNCC3)nn2)CN1C(=O)CCCc1ccccc1)N1CCCC1 | > 100 |
| N#C[C@@H]1CCCN1C(=O)[C@@H]1CCCN1C(=O)CCCc1ccccc1 | > 10 |
| N#C[C@@H]1CCCN1C(=O)[C@@H]1C[C@H](N=[N+]=[N-])CN1C(=O)CCCc1ccccc1 | > 100 |

Target: Dipeptidyl peptidase 4 (Homo sapiens, UniProt P27487)
Sequence (P27487 whole entry): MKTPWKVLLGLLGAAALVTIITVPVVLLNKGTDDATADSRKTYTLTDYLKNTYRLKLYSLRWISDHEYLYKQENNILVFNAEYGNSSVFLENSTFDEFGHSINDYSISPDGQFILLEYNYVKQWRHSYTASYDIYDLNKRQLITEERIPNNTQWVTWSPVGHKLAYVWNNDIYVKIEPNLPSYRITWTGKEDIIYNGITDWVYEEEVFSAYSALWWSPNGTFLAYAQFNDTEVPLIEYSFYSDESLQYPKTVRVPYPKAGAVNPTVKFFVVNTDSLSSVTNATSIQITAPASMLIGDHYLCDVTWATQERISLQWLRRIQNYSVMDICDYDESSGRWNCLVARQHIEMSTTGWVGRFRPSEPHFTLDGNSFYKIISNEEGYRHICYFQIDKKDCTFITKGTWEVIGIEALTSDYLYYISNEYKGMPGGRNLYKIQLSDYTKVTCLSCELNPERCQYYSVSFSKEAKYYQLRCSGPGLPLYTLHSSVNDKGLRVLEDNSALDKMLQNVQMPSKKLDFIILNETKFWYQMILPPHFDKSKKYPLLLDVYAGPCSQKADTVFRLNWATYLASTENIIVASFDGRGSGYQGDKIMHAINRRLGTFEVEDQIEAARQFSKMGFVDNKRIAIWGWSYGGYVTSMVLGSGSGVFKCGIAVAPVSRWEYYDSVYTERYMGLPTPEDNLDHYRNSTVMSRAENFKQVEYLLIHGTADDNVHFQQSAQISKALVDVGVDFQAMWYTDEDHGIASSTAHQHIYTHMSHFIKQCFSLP
Test: Inhibition of human seminal plasma DPP4 assessed as pNA release from Gly-Pro-p-nitroanilide substrate pre-incubated with enzyme for 15 min prior to substrate addition by […]

| Compound | IC50 [µM] |
| --- | --- |
| CC(C)(C)OC(=O)NCc1cn([C@H]2C[C@@H](C(=O)N3CCCC3)N(C(=O)OCc3ccccc3)C2)nn1 | > 100 |
| O=C([C@@H]1C[C@H](n2cc(-c3ccc(F)c(F)c3)nn2)CN1C(=O)CCCc1ccccc1)N1CCCC1 | > 100 |
| O=C([C@@H]1C[C@H](n2cc(CN3CCNCC3)nn2)CN1C(=O)CCCc1ccccc1)N1CCCC1 | > 100 |
| N#C[C@@H]1CCCN1C(=O)[C@@H]1CCCN1C(=O)CCCc1ccccc1 | > 100 |
| N#C[C@@H]1CCCN1C(=O)[C@@H]1C[C@H](N=[N+]=[N-])CN1C(=O)CCCc1ccccc1 | > 100 |

The next lines start with the values.

| IC50 [µM] | Compound |
| --- | --- |
| > 100 | O=C([C@@H]1C[C@H](n2cc(-c3ccccn3)nn2)CN1C(=O)CCCc1ccccc1)N1CCCC1 |
| > 100 | O=C([C@@H]1C[C@H](n2cc(-c3ccccc3)nn2)CN1C(=O)OCc1ccccc1)N1CCCC1 |
| > 100 | O=C([C@@H]1C[C@H](n2cc(-c3ccccc3)nn2)CN1C(=O)CCCc1ccccc1)N1CCCC1 |

Target: T1, Prolyl endopeptidase (Homo sapiens)
Test: Inhibition of PREP in human SH-SY5Y cellular model of synucleinopathy over-expressing alpha-synuclein assessed as reduction in alpha-synuclein aggregation 0.1 to 9 uM incubated for 3 days under oxidative stress condition by high content multiparametric method
Procedure, shortened: as §1

| Compound | inhibition |
| --- | --- |
| N#C[C@@H]1CCCN1C(=O)[C@@H]1C[C@H](N=[N+]=[N-])CN1C(=O)CCCc1ccccc1 | Active |
